Like-named read-outs stand apart in the source and are kept apart here.
B1: OVA: chicken egg OVA control protein (protein, UniProt P01012 2-386, looked up)
Ovalbumin: GSIGAASMEFCFDVFKELKVHHANENIFYCPIAIMSALAMVYLGAKDSTRTQINKVVRFDKLPGFGDSIEAQCGTSVNVHSSLRDILNQITKPNDVYSFSLASRLYAEERYPILPEYLQCVKELYRGGLEPINFQTAADQARELINSWVESQTNGIIRNVLQPSSVDSQTAMVLVNAIVFKGLWEKAFKDEDTQAMPFRVTEQESKPVQMMYQIGLFRVASMASEKMKILELPFASGTMSMLVLLPDEVSGLEQLESIINFEKLTEWTSSNVMEERKIKVYLPRMKMEEKYNLTSVLMAMGITDVFSSSANLSGISSAESLKISQAVHAAHAEINEAGREVVGSAEAGVDAASVSEEFRADHPFLFCIKHIATNAVLFFGRCVSP

Assays:
[1] = system: ABLE T cells (LACK-specific TCR-transgenic); test: Stimulation of ABLE T cells in vitro by peptides; assay type: cell-based, mouse
In short: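 Single-cell suspensions (red cells lysed) from spleen and lymph node of BALB/c ABLE TCR-Cα0 mice supplied both T cells and APC. They were plated at 10^6 cells/well in duplicate in RPMI 1640 with 10% heat-inactivated FCS, glutamine, pyruvate and β2-ME, with test peptides over a concentration range. At 48 h, supernatants went to sandwich ELISA against recombinant standards. Wells were then pulsed with 1 μCi [3H]thymidine and harvested 18 h later.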

L. major LV39 [2] = system: L. major LV39; design: species or system Leishmania major; conditions: in vivo
[3] = system: ABLE T cells (LACK-specific TCR-transgenic); test: T cell antagonism assay; assay type: cell-based, mouse; conditions: for Inhibitory (antagonist) activity, overall: 0.1–100 μM, proliferation, IL-4 and IFN-γ
In short: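 T cells: CD4+ cells enriched from BALB/c ABLE TCR-Cα0 spleen and lymph node by antibody/complement depletion (80% Vβ4+). APC: BALB/c TCR-Cα0 spleen cells, prepulsed 2 h at 37°C with 0.2 μM wild-type LACK peptide, washed, irradiated, then 2 h at 37°C with test peptide up to 100 μM (OVA323–336 control). 1.6 × 10^5 T cells/well were added. Cytokines were read by ELISA at 48 h; [3H]thymidine uptake over 48–66 h. Values are % inhibition versus prepulsed APC without added peptide.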

L. major LV39 [4] = system: L. major LV39; design: species or system Leishmania major; conditions: in vivo; remark: listed apart in the source
[5] = system: Vβ4+ T cells of ABLE TCR-Cα^0 mice; conditions: mouse, in vivo
[6] = system: popliteal lymph node CD4+ T cells; conditions: mouse, in vivo
[7] = APC prepulsed with LACK peptide, 48 h ELISA

| Molecule | IL-4 production by ABLE T cells ([1]; 48 h supernatants, ELISA, detection limit 50 pg/ml) | IFN-γ production by ABLE T cells ([1]; 48 h supernatants, ELISA, detection limit 1 ng/ml) | Concentration without proliferation of ABLE T cells (highest tested) ([1]; no proliferation even at concentrations up to 4 μM, [3H]thymidine) [µM] | Protection (L. major LV39 [2]) | Inhibitory (antagonist) activity, overall [3] | Inhibition of IFN-γ production [3, 7] | Inhibition of IL-4 production [3, 7] | Protection (L. major LV39 [4]) | Total number of transgenic T cells in draining lymph nodes [5] | Proliferation induced by LACK epitopes [6] |
| --- | --- | --- | --- | --- | --- | --- | --- | --- | --- | --- |
| ICFSPSLENPIVVSGSWD [LACK-N164] | neither cytokine was detected | neither cytokine was detected | > 4 | Subgroups of resistant and susceptible mice occurred | preferentially inhibited IL-4 production by ABLE T cells | inhibited consistently less | inhibited comparably to the LACK-K164 peptide | – | – | – |
| ISQAVHAAHAEINE [OVA323–336, reference compound] | – | – | – | – | no inhibitory activity | – | – | – | – | – |
| B1 | – | – | – | – | – | – | – | in contrast to the LACK deletion mutant or OVA controls | 2.9 × 10^5 | No proliferation was induced |
